Measured values: ChEMBL document CHEMBL2375244 (J Med Chem, 2013)
pIC50: −log10 of the molar value.

Assays:
NCI-H929 = test: Induction of apoptosis in human NCI-H929 cells assessed as increase in cleaved caspase-3 level at 0.005 uM after 24 hrs by FACS flow cytometric analysis relative to control; type: functional
Method in brief: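 Active caspase-3 was detected with a FITC-labelled monoclonal antibody by flow cytometry, and the percentage of cells with raised cleaved caspase-3 is reported. Triplicate experiments.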

MDA-MB-231 = test: Cytotoxicity against human MDA-MB-231 cells after 72 hrs by resazurin/resorufin-based fluorescence assay; type: functional, cell-based; details: MDA-MB-231, 72 h
SK-BR-3 = test: Cytotoxicity against human SK-BR-3 cells after 72 hrs by resazurin/resorufin-based fluorescence assay; type: functional, cell-based; details: SK-BR-3, 72 h
Method in brief: (§1)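 CellTiter-Blue viability: 1200 cells per well seeded, incubated overnight at 37 °C, 5% CO₂; drugs serially diluted 2:3 in medium, four replicate wells per concentration plus four diluent-only control wells; 72 h exposure; resazurin reduction to resorufin read by fluorescence (579 nm ex/584 nm em). IC50 is the average of three data sets, each using nine concentrations between 0.004 μM and 12.5 μM.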

A673 = test: Induction of apoptosis in human A673 cells assessed as caspase-3 activation at 0.05 uM to 5 uM after 24 hrs by luminescence assay relative to control; type: functional
Method in brief: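 Caspase-3/7 activation measured with a Caspase-Glo 3/7 luminescent assay. Cells were plated as for the high-throughput viability assay and exposed for 24 h to serial dilutions. EC50 was obtained from the dose-response.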

[1] = Cytotoxicity against human MDA-MB-436 cells after 72 hrs by resazurin/resorufin-based fluorescence assay; type: functional, cell-based; details: MDA-MB-436, 72 h
BT-549 = test: Cytotoxicity against human BT549 cells after 72 hrs by resazurin/resorufin-based fluorescence assay; type: functional, cell-based; details: BT-549, 72 h; method in brief: as §1
MDA-MB-468 = test: Cytotoxicity against human MDA-MB-468 cells after 72 hrs by MTT assay; type: functional, cell-based; details: MDA-MB-468, 72 h
Method in brief: (§2)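 Cells kept in RPMI or DMEM with 10% FBS at 37 °C, 5% CO₂ and allowed to attach overnight; 72 h with increasing inhibitor concentrations; then 1 mg/mL MTT for 3 h, DMSO solubilisation, OD read at 540 nm. Testis lines had culture conditions adapted to them. Dose-response in triplicate, 9 concentrations between 0.02 and 100 μM, averaged.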

[2] = Cytotoxicity against mouse GC-2 cells after 72 hrs by MTT assay; type: functional, cell-based; details: GC-2, 72 h; method in brief: as §2
[3] = Cytotoxicity against mouse TM4 cells after 72 hrs by MTT assay; type: functional, cell-based; details: TM4, 72 h; method in brief: as §2
[4] = Cytotoxicity against mouse GC-1 cells after 72 hrs by MTT assay; type: functional, cell-based; details: GC-1, 72 h; method in brief: as §2
CDK2/Cyclin A2 [5] = target: T1, CDK2/Cyclin A2 (Homo sapiens, UniProt P24941); test: Inhibition of human CDK2/Cyclin A2 using PKTPKKAKKL as substrate by P33-radiolabeled assay; type: protein-complex assay
Method in brief: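 Radiometric (P33) kinase assay run by a contract lab on CDK–cyclin complexes. Inhibitor tested in duplicate at 0.05 nM to 1000 nM with ATP at 10 μM. […] For the in-house assays, IC50 was obtained by Hill-equation fitting.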

CDK2/Cyclin A2 [6] = target: T1, CDK2/Cyclin A2; test: Inhibition of human CDK2/Cyclin A2 using PKTPKKAKKL as substrate by fluorescence assay; type: protein-complex assay

Row | SMILES | Activity (NCI-H929) [%] | pIC50 (MDA-MB-231) | pIC50 (SK-BR-3) | Activity (A673) [%] | pIC50 [1] | pIC50 (BT-549) | pIC50 (MDA-MB-468) | pIC50 [2] | pIC50 [3] | pIC50 [4] | pIC50 (CDK2/Cyclin A2 [5]) | pIC50 (CDK2/Cyclin A2 [6])
1 | CCc1cnn2c(NCc3ccc[n+]([O-])c3)cc(N3CCCC[C@H]3CCO)nc12 [DINACICLIB] | 63 | > 8.30 | > 8.30 | 280 | > 8.30 | < 5.00 | – | – | – | – | – | –
2 | Nc1nc(Nc2ccc(S(N)(=O)=O)cc2)sc1C(=O)c1cccnc1 | – | – | – | – | – | – | 5.55 | < 4.52 | 4.89 | 4.70 | 9.05 | 7.70
